Experimental findings from ChEMBL document CHEMBL3244336, “Antitumor agents. 1. 1,4-Bis[(aminoalkyl)amino]-9,10-anthracenediones” (J Med Chem, 1979) are described below.

Active and inactive are the calls of the source. The calls are words filed in the database; no cut-off is given here.

The ILS is how much longer treated animals lived than controls.

Assay [1] deals with B16. As to the kind of experiment: Antitumor activity against mouse B16 cells allografted in BDF1 mouse assessed as increase of median life span at 3.1 mg/kg, ip on day 1 to 9 measured up to 80 days relative to control. It is filed as functional. Conditions: route intraperitoneal. The method in brief:
(§1)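 BDF1 mice implanted ip with a homogenate from 0.05 g of B16 tumor. Test agent given ip on days 1-9. Deaths recorded for 80 days. Result is % increase in median life span over untreated controls. "Cures" are survivors/total at 80 days.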

Assay [2] has as its system P388. As to the kind of experiment: Antitumor activity against mouse P388 cells allografted in mouse assessed as increase of median life span at 12.5 mg/kg, ip on day 1, 5 and 9 measured up to 60 days relative to control. Type of assay: functional. Conditions: route intraperitoneal. The method in brief:
(§2)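 BDF1 or CDF1 mice inoculated ip with ascitic P388 leukemia cells. Dosing ip on days 1, 5 and 9. Deaths recorded for 60 days; % increase in median life span over controls. "Cures" are survivors/total at 60 days.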

In assay [3] the test system is P388. As to the kind of experiment: Antitumor activity against mouse P388 cells allografted in mouse assessed as disease cure at 300 mg/kg, ip on day 1, 5 and 9 measured up to 60 days. It is filed as functional, organism-based. The arrangement: dose 300 mg/kg. The method in brief:
(§3)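 BDF1 or CDF1 mice inoculated ip with ascitic P388 leukemia cells, dosed ip on days 1, 5 and 9. Deaths recorded for 60 days; "cures" taken as number of survivors/total at 60 days.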

Assay [4] has as its system B16. As to the kind of experiment: Antitumor activity against mouse B16 cells allografted in BDF1 mouse assessed as increase of median life span at 50 mg/kg, ip on day 1 to 9 measured up to 80 days relative to control. Type of assay: functional. Conditions: route intraperitoneal. The method, boiled down:
as §1

The subject of assay [5] is P388. As to the kind of experiment: Antitumor activity against mouse P388 cells allografted in mouse assessed as increase of median life span at 300 mg/kg, ip on day 1, 5 and 9 measured up to 60 days relative to control. Conditions: route intraperitoneal. It is filed as functional. The method, boiled down: as §2
Assay [6] concerns B16. The experiment in a line: Antitumor activity against mouse B16 cells allografted in BDF1 mouse assessed as disease cure at 50 mg/kg, ip on day 1 to 9 measured up to 80 days. Type of assay: functional, organism-based. The arrangement: dose 50 mg/kg. The method, boiled down:
(§4)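 BDF1 mice implanted ip with homogenate from 0.05 g of B16 tumor, then dosed ip on days 1-9. Deaths recorded for 80 days; "cures" scored as survivors/total at 80 days.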

Assay [7] concerns P388. The experiment in a line: Antitumor activity against mouse P388 cells allografted in mouse assessed as disease cure at 6.2 mg/kg, ip on day 1, 5 and 9 measured up to 60 days. It is filed as functional, organism-based. Also on record: dose 6.2 mg/kg. The method, boiled down: as §3
The test system of assay [8] is P388. As to the kind of experiment: Antitumor activity against mouse P388 cells allografted in mouse assessed as increase of median life span at 6.2 mg/kg, ip on day 1, 5 and 9 measured up to 60 days relative to control. Type of assay: functional. Conditions: route intraperitoneal. The method in brief: as §2
For assay [9], the system named is B16. The experiment in a line: Antitumor activity against mouse B16 cells allografted in BDF1 mouse assessed as disease cure at 3.1 mg/kg, ip on day 1 to 9 measured up to 80 days. It is filed as functional, organism-based. Also on record: dose 3.1 mg/kg. The method in brief: as §4
Assay [10] deals with P388. As to the kind of experiment: Antitumor activity against mouse P388 cells allografted in mouse assessed as increase of median life span at 3.1 mg/kg, ip on day 1, 5 and 9 measured up to 60 days relative to control. Type of assay: functional. Conditions: route intraperitoneal. The method, boiled down: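 BDF or CDF1 mice injected ip with ascitic leukemia cells, then dosed ip on days 1, 5 and 9. Deaths recorded for 60 days. Read-outs: percent increase in median life span over controls, and "cures" as survivors/total at 60 days.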

Assay [11] relates to P388. The experiment in a line: Antitumor activity against mouse P388 cells allografted in mouse assessed as disease cure at 400 mg/kg, ip on day 1 to 9 measured up to 60 days. Type of assay: functional, organism-based. Also on record: dose 400 mg/kg. The method in brief:
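P388 ascitic leukemia cells given ip to BDF1 or CDF1 mice; ip dosing on days 1-9. Deaths followed for 60 days, cures expressed as survivors/total at 60 days.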

In assay [12] the test system is B16. The experiment in a line: Antitumor activity against mouse B16 cells allografted in BDF1 mouse assessed as disease cure at 400 mg/kg, ip on day 1 to 9 measured up to 80 days. It is filed as functional, organism-based. The arrangement: dose 400 mg/kg. The method, boiled down: as §4
Assay [13] concerns P388. The experiment in a line: Antitumor activity against mouse P388 cells allografted in mouse assessed as increase of median life span at 400 mg/kg, ip on day 1 to 9 measured up to 60 days relative to control. Conditions: route intraperitoneal. Type of assay: functional. The method, boiled down:
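BDF1 or CDF1 mice inoculated ip with ascitic P388 leukemia cells. Dosing ip on days 1-9. Deaths followed for 60 days; % increase in median life span over controls.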

The test system of assay [14] is B16. As to the kind of experiment: Antitumor activity against mouse B16 cells allografted in BDF1 mouse assessed as increase of median life span at 400 mg/kg, ip on day 1 to 9 measured up to 80 days relative to control. It is filed as functional. Conditions: route intraperitoneal. The method, boiled down:
as §1

Assay [15] deals with B16. The experiment in a line: Antitumor activity against mouse B16 cells allografted in BDF1 mouse assessed as increase of median life span at 25 mg/kg, ip on day 1 to 9 measured up to 80 days relative to control. It is filed as functional. Conditions: route intraperitoneal. The method, boiled down:
as §1

Assay [16] concerns B16. As to the kind of experiment: Antitumor activity against mouse B16 cells allografted in BDF1 mouse assessed as disease cure at 25 mg/kg, ip on day 1 to 9 measured up to 80 days. It is filed as functional, organism-based. The arrangement: dose 25 mg/kg. The method in brief:
as §4

The subject of assay [17] is P388. The experiment in a line: Antitumor activity against mouse P388 cells allografted in mouse assessed as increase of median life span at 50 mg/kg, ip on day 1, 5 and 9 measured up to 60 days relative to control. It is filed as functional. Conditions: route intraperitoneal. The method, boiled down:
as §2

For assay [18], the system named is P388. The experiment in a line: Antitumor activity against mouse P388 cells allografted in mouse assessed as disease cure at 50 mg/kg, ip on day 1, 5 and 9 measured up to 60 days. It is filed as functional, organism-based. The arrangement: dose 50 mg/kg. The method in brief:
as §3

The subject of assay [19] is P388. As to the kind of experiment: Antitumor activity against mouse P388 cells allografted in mouse assessed as disease cure at 250 mg/kg, ip on day 1, 5 and 9 measured up to 60 days. Also on record: dose 250 mg/kg. Type of assay: functional, organism-based. The method, boiled down: as §3
Assay [20] concerns P388. The experiment in a line: Antitumor activity against mouse P388 cells allografted in mouse assessed as increase of median life span at 250 mg/kg, ip on day 1, 5 and 9 measured up to 60 days relative to control. It is filed as functional. Conditions: route intraperitoneal. The method in brief: as §2
The test system of assay [21] is B16. The experiment in a line: Antitumor activity against mouse B16 cells allografted in BDF1 mouse assessed as increase of median life span at 6.2 mg/kg, ip on day 1 to 9 measured up to 80 days relative to control. Type of assay: functional. Conditions: route intraperitoneal. The method in brief:
as §1

The subject of assay [22] is P388. The experiment in a line: Antitumor activity against mouse P388 cells allografted in mouse assessed as disease cure at 25 mg/kg, ip on day 1, 5 and 9 measured up to 60 days. Type of assay: functional, organism-based. The arrangement: dose 25 mg/kg. The method, boiled down:
as §3

Assay [23] deals with P388. As to the kind of experiment: Antitumor activity against mouse P388 cells allografted in mouse assessed as increase of median life span at 25 mg/kg, ip on day 1, 5 and 9 measured up to 60 days relative to control. Type of assay: functional. Conditions: route intraperitoneal. The method in brief:
as §2

For assay [24], the system named is B16. As to the kind of experiment: Antitumor activity against mouse B16 cells allografted in BDF1 mouse assessed as disease cure at 12.5 mg/kg, ip on day 1 to 9 measured up to 80 days. Type of assay: functional, organism-based. The arrangement: dose 12.5 mg/kg. The method, boiled down: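 BDF1 mice implanted ip with a homogenate from 0.05 g of tumor. Dosed ip on days 1–9, with deaths recorded for 80 days. "Cures" counted as survivors/total at 80 days.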

Assay [25] has as its system B16. The experiment in a line: Antitumor activity against mouse B16 cells allografted in BDF1 mouse assessed as increase of median life span at 12.5 mg/kg, ip on day 1 to 9 measured up to 80 days relative to control. It is filed as functional. Conditions: route intraperitoneal.

As to `CC(O)CNCCNc1ccc(NCCNCC(C)O)c2c1C(=O)c1c(O)ccc(O)c1C2=O` (configuration not stated), the increase in life span (ILS) at 3.1 mg/kg with B16 [1] came out at 240%. Further, the ILS at 12.5 mg/kg in the assay with P388 [2] worked out at 255%.

With `O=C1c2c(O)ccc(O)c2C(=O)c2c(NCCN3CCCCC3)ccc(NCCN3CCCCC3)c21`, the outcome with P388 [3] and in the assay on B16 [6] was inactive. Moreover, the ILS at 50 mg/kg with B16 [4] was 0%. In the assay on P388 [5], the ILS at 300 mg/kg was 40%.

Consider `CNCCNc1ccc(NCCNC)c2c1C(=O)c1c(O)ccc(O)c1C2=O`, for which the outcome with P388 [7] and in the assay on B16 [9] was inactive. The ILS at 3.1 mg/kg with B16 [1] is 210%. Also, the ILS at 6.2 mg/kg in the assay with P388 [8] amounted to 118%.

Regarding `NCCNc1ccc(NCCN)c2c1C(=O)c1c(O)ccc(O)c1C2=O`, the ILS at 3.1 mg/kg with P388 [10] came out at 173%.

In the case of `O=C1c2ccccc2C(=O)c2c(NCCN3CCOCC3)ccc(NCCN3CCOCC3)c21`, the outcome in the assay on P388 [11] and in the assay on B16 [12] was inactive. Moreover, the increase in lifespan (ILS) at 400 mg/kg was determined as 119% in the assay with P388 [13] and 33% in the assay on B16 [14].

On to `O=C1c2ccccc2C(=O)c2c(NCCN(CCO)CCO)ccc(NCCN(CCO)CCO)c21`, for which the outcome in the assay on P388 [3] was inactive. Moreover, the ILS at 50 mg/kg in the assay on B16 [4] is 88%. Further, the increase in life span (ILS) at 300 mg/kg in the assay with P388 [5] worked out at 73%.

Consider `CN(C)CCCNc1ccc(NCCCN(C)C)c2c1C(=O)c1c(O)ccc(O)c1C2=O`, for which, in the assay with B16 [15], the ILS at 25 mg/kg stood at 25%. For the same compound, the outcome in the assay on B16 [16] and in the assay on P388 [18] was inactive. In addition, the ILS at 50 mg/kg with P388 [17] was determined as 29%.

Consider `O=C1c2ccccc2C(=O)c2c(NCCc3ccccn3)ccc(NCCc3ccccn3)c21`, for which the outcome in the assay on P388 [19] was inactive. The ILS at 250 mg/kg with P388 [20] amounted to 0%.

For `O=C1c2ccccc2C(=O)c2c(NCCNCCO)ccc(NCCNCCO)c21` [AMETANTRONE], in the assay on B16 [21], the ILS at 6.2 mg/kg turned out to be 129%. Moreover, in the assay on P388 [22], the outcome was inactive. In the assay on P388 [23], the ILS at 25 mg/kg is 154%.

Regarding `CN(C)CCNc1ccc(NCCN(C)C)c2c1C(=O)c1ccc(C(=O)O)cc1C2=O`, the result with P388 [19] was inactive. Moreover, in the assay with P388 [20], the ILS at 250 mg/kg came to 0%.

For `O=C1c2c(O)ccc(O)c2C(=O)c2c(NCCNCC(O)CO)ccc(NCCNCC(O)CO)c21` (configuration not stated), the result in the assay on B16 [24] was inactive. The ILS at 12.5 mg/kg with B16 [25] came to 79%. Besides, in the assay with P388 [17], the ILS at 50 mg/kg is over 422%.
